Screens as filed in PubChem BioAssay.
Compounds with a hit are over-represented: about 2% of the library has one in this group of screens.
VIM-2 inhibitor = VIM-2 metallo-beta-lactamase inhibitors, primary screen, biochemical, epi-absorbance readout, Pseudomonas aeruginosa enzyme; inhibition, % at 5.6 µM; AID 1527, 2009; purified VIM-2, nitrocefin hydrolysis, epi-absorbance fluorescence; 290,000 compounds, 0.89% hits;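 active = inhibition above the mean of all tested compounds plus 3 SD, cutoff set per screening run, cut at about 7.5% in these data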;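 note: red hydrolysis product quenches plate fluorescence so inhibitors raise well fluorescence; 0% = enzyme with DMSO and 100% = DMSO without enzyme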
beta cell repl = inducers of MIN6 beta-cell proliferation, primary screen, ATP luminescence, uHTS. MIN6 cells proliferation, ATPlite luminescence, 48 h; cells starved in 0.2% serum; 100% = growth in 10% serum. proliferation, % at 10 µM. 330,000 compounds, 0.29% hits;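 active = compounds whose signal lies at least 3.5 SD above the mean of all wells on their plate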;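 note: 0% = DMSO-treated cells in low-serum medium and 100% = 10% serum control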
PvdQ inh = P. aeruginosa PvdQ acylase inhibitors, primary screen, biochemical, fluorescence, plate reader and imaging, single point. PvdQ acylase [Pseudomonas aeruginosa LESB58]. purified PvdQ acylase. inhibition, % at 10 µM. 340,000 compounds, 0.063% hits. AID 488965, 2010; in the data active = inhibition above about 30%, passing the limit was not always enough;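 note: 0% = vehicle neutral wells and 100% = reference inhibitor wells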
ATG4B inh = ATG4B protease inhibitors, primary screen, biochemical, fluorescence, uHTS; 340,000 compounds, 0.51% hits; AID 504462, 2011; ATG4B cleavage of LC3-PLA2, NBD-HPC fluorescence, 1 h; inhibition, % at 8.33 µM; in the data active = inhibition above about 40%
IMP-1 inhibitor = IMP-1 metallo-beta-lactamase inhibitors, primary screen, biochemical, epi-absorbance readout, Pseudomonas aeruginosa enzyme; purified IMP-1, nitrocefin hydrolysis, epi-absorbance fluorescence; metallo-beta-lactamase IMP-1 (Pseudomonas aeruginosa); 290,000 compounds, 0.45% hits; inhibition, % at 5.6 µM;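 active = inhibition above the mean plus 3 SD of all compounds in the same screening run, cut at about 4.5% in these data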;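 note: 0% = IMP-1 with DMSO and 100% = DMSO wells lacking enzyme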
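System: purified IMP-1; amount: IMP-1 0.2 nM before substrate addition; compound: single dose, 5.6 µM; times: 25 °C, 15 min preincubation, 25 min reaction; signal: Epi-absorbance via hydrolysed-nitrocefin quenching of white-plate fluorescence, 480/530 nm, EDTA stop; benchmarks: DMSO with and without IMP-1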
HKDC1 inhibitor = HKDC1 hexokinase inhibitors, primary screen, biochemical, fluorescence, uHTS; 340,000 compounds, 0.16% hits; inhibition, % at 20 µM; Q2TB90; recombinant HKDC1, G6PDH/diaphorase resazurin coupled fluorescence;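 active = inhibition above about 35% when tested at 20 µM, limit read from the data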;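 note: plate controls were DMSO wells with enzyme for no effect and DMSO wells lacking enzyme for full effect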
Target sequence (Q2TB90 whole entry, looked up): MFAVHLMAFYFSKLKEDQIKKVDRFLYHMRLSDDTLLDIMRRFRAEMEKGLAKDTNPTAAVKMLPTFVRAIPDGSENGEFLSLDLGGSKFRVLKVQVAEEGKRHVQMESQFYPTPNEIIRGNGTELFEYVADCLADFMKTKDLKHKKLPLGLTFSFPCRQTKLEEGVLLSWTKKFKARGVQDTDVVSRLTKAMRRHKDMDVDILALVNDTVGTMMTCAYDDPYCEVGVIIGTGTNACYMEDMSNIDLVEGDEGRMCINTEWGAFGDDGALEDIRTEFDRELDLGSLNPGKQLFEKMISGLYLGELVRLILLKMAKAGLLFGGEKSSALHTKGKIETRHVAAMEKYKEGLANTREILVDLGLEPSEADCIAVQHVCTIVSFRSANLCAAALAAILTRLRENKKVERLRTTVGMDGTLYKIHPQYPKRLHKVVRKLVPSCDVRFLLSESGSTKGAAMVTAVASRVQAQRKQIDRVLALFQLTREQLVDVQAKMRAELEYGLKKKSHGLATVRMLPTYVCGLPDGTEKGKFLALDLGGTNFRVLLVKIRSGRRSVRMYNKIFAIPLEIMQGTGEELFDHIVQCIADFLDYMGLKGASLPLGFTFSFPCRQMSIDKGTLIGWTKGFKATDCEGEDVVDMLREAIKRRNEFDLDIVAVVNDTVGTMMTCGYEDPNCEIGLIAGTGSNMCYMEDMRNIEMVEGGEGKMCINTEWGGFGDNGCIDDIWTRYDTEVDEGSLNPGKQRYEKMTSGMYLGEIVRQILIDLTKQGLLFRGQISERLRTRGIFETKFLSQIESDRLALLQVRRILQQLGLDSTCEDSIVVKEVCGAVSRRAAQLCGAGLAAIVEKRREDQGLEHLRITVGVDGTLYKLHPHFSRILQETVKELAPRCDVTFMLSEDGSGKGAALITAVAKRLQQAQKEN
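test system = in-house recombinant HK5 (HKDC1) enzyme | amount = HKDC1 at 5 µg/mL | control set = DMSO-enzyme wells negative, buffer-substituted wells positive | compound = one dose of 20 µM, 1% DMSO | schedule = reaction time 90 min, room temperature, protected from light | technique = resorufin fluorescence at 613 nm | reagent = glucose with 1 mM ATP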
HKDC1 act conf = HKDC1 hexokinase activators, confirmation, biochemical, single concentration. shares compounds with HKDC1 inhibitor. inhibition, % at 20 µM. recombinant HKDC1, G6PDH/diaphorase resazurin fluorescence; stronger effect = lower value. 740 compounds, 14% hits. AID 504708, 2011;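 active = inhibition at or below a set negative limit, negative inhibition meaning the enzyme was activated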
* hit, by the source's call; . = not tested or not shown.

SMILES | VIM-2 inhibitor | beta cell repl | PvdQ inh | ATG4B inh | IMP-1 inhibitor | HKDC1 inhibitor | HKDC1 act conf
Cc1cc(C)c2cc(C)c3nnc(SCC(=O)NCc4ccc5c(c4)OCO5)n3c2c1 | 2 | -1 | 1 | -9 | -2 | 32 | 31
O=C(CCl)N1CCN2C(=O)c3ccccc3C12c1ccc(Cl)cc1 (stereo not drawn) | -2 | -7 | -10 | -8 | -2 | 32 | 8
O=S(=O)(NCCc1ccccc1)c1ccc(Br)cc1 | -1 | -1 | -10 | -2 | -3 | 4 | .
CC(=O)N1c2ccc(S(=O)(=O)N3CCC(C(=O)NCc4ccc(Cl)cc4)CC3)cc2CC1C (stereo not drawn) | -2 | -4 | 8 | -9 | -1 | -3 | .
O=c1cc(O)c2sc(Nc3ccc(Cl)c(F)c3)nc2[nH]1 | 2 | -5 | -4 | 14 | 1 | 39* | -8
COc1ccc(-n2c(C)cc(/C=C3\SC(=S)N(Cc4ccco4)C3=O)c2C)cc1 | -3 | . | 0 | -6 | -2 | -3 | .
COC(=O)CCC(=O)OC1(C)C(=O)C2=CN(C3CCCC3)C(c3ccc(OC)cc3)=CC2=C(Br)C1=O (stereo not drawn) | . | -9 | -2 | -13 | . | 38* | 12
O=C(COc1ccc(Cl)cc1)Nc1cc(S(=O)(=O)N2CCCCC2)ccc1N1CCCCC1 | -2 | -3 | -26 | 1 | -2 | 0 | .
CCOC(=O)c1ccc(N(CCC2CO2)S(=O)(=O)c2ccc(C)cc2)cc1 (stereo not drawn) | . | . | 8 | 10 | . | -2 | .
CCn1c(CN2CCN(Cc3ccc(C)cc3)C(CCO)C2)nc2ccccc21 (stereo not drawn) | -1 | 5 | -11 | -6 | -1 | 0 | .
CC(=O)Nc1ccc(Nc2cc(C)nc3ccccc23)cc1 | . | -3 | 6 | -3 | . | -5 | .
CC(=O)Nc1ccc(S(=O)(=O)Nc2ccccc2C(=O)N2CCCCC2)cc1 | -2 | -4 | -4 | -1 | 0 | -4 | .
CC1CCN(S(=O)(=O)c2ccc(S(=O)(=O)N3CCCN(Cc4ccccc4)C3)cc2)CC1 | -1 | . | . | . | -2 | . | .
C=CCn1c(SCC(=O)Nc2sc3c(c2C#N)CCC(C)C3)nc2cc(C(=O)O)ccc2c1=O (stereo not drawn) | . | -2 | 7 | 0 | . | 39* | 33
COC(=O)c1ccc(-c2n[nH]c(=O)c3ccccc23)cc1 | 1 | 3 | -7 | 1 | -2 | 4 | .
Cc1onc(C(=O)Nc2ccc(OC(F)(F)F)cc2)c1[N+](=O)[O-] | -1 | -5 | 11 | 3 | -2 | 79* | -15
NS(=O)(=O)c1ccc(N=Nc2c(=O)[nH]n3c(=O)c4c([nH]c23)CCCC4)cc1 | 2 | -1 | 0 | -9 | -5 | 40* | 72
Oc1cc(CNC2CCCCC2)c(O)cc1CNC1CCCCC1 | . | . | -23 | 1 | . | 34 | 32
O=C1NN(c2cccc(Br)c2)C(=O)/C1=C/c1ccc(-c2cc([N+](=O)[O-])ccc2O)o1 | -2 | -4 | -7 | 18 | -1 | 62* | -13
O=C(O)c1ccc2c(=O)n(-c3ccccc3)c(=S)[nH]c2c1 | -3 | 2 | -6 | 5 | -3 | 84* | -2
O=C1c2ccccc2C(=O)c2c1cccc2-n1nnc2ccccc21 | 0 | -1 | 1 | -3 | -2 | 3 | .
C=CCn1c(=O)c2ccccc2n2c(SCc3csc(-c4ccccc4)n3)nnc12 | 0 | -1 | 2 | -15 | -2 | 4 | .
Cc1cc(C)nc(Nc2n[nH]c(-c3ccc(C(C)(C)C)cc3)n2)n1 | -2 | -1 | -22 | -4 | -1 | -51 | -21
O=C1C(F)=CC(COC(c2ccccc2)(c2ccccc2)c2ccccc2)OC1n1cc(F)c(=O)[nH]c1=O (stereo not drawn) | . | . | -22 | -4 | . | 40* | 14
CC(=O)Nc1ccc(S(=O)(=O)NCC(=O)Nc2ccc3c(c2)OCO3)cc1 | . | -1 | -2 | -8 | . | -1 | .
SMILES | VIM-2 inhibitor | beta cell repl | PvdQ inh | ATG4B inh | IMP-1 inhibitor | HKDC1 inhibitor | HKDC1 act conf
O=C(N[C@@H]1c2ccccc2CC[C@@H]1OCc1ccccc1)c1ccc(C(F)(F)F)cc1 | . | . | -9 | 3 | . | 2 | .
CO/N=C/C1CCN(c2ncc(C(F)(F)F)cc2Cl)C1=O (stereo not drawn) | -3 | 2 | -8 | -3 | -2 | -6 | .
NS(=O)(=O)c1ccc(NC(=O)c2ccc3c(c2)OCO3)cc1 | -3 | -2 | -17 | 1 | -2 | 1 | .
COc1ccccc1C1=NNC(=Nc2cccc(S(=O)(=O)N(C)C)c2)SC1 | -1 | -6 | -25 | -24 | -1 | -202 | -177*
C=CCN1C=C2C(=O)C(C)(OC(=O)CCC(=O)OC)C(=O)C(Br)=C2C=C1c1ccc(OC)cc1 (stereo not drawn) | . | -2 | -5 | -6 | . | 36* | 57
CC(C)CN(C(=O)CCC(=O)OCc1ccc(Cl)cc1Cl)c1c(N)n(CC(C)C)c(=O)[nH]c1=O | . | -2 | -8 | -1 | . | 2 | .
CC[n+]1c(/C=C2\Sc3ccccc3N2C)ccc2cccc(C)c21 | 3 | . | -3 | 16 | -4 | -40 | -38*
COC(=O)[C@H](CC(C)C)NC(=O)NCCC1=CCCCC1 | -2 | -3 | -21 | 5 | -3 | 1 | .
O=C(c1ccccc1)c1n[nH]c(-c2ccccc2)cc1=O | 0 | 5 | -16 | 2 | 0 | -42 | 16
CCOC(=O)C1(Cc2ccccc2)CCN(Cc2ccc3c(c2)OCCO3)CC1 | -1 | -2 | -13 | 1 | 1 | -3 | .
C[n+]1c(-c2ccccc2)cc2c(=Cc3ccc([N+](=O)[O-])cc3)c3ccccc3n21 | . | . | -16 | 19 | . | 36* | 6
CCn1cc(C(=O)O)c(=O)c2cnc(N3CCN(C(=S)NC(=O)c4ccc(OC)cc4)CC3)nc21 | 1 | 6 | 9 | 0 | -2 | 1 | .
Brc1ccc(-c2csc(NNC3=NCCCCC3)n2)cc1 | -3 | -6 | -21 | -12 | -1 | -1 | .
Cn1cnnc1SC1c2cccc3cccc(c23)C1NS(=O)(=O)c1ccccc1 (stereo not drawn) | -2 | 4 | -12 | -11 | -3 | -49 | -64*
CCOC(=O)C1=C(Cc2ccc(F)cc2)C(=O)c2ccccc2C1=O | 1 | -6 | 0 | 31 | -5 | 73* | 59
CCC[n+]1c2ccccc2cc2ccccc21 | 1 | -5 | 11 | 7 | 1 | 37* | 0
COc1ccc(S(=O)(=O)N2CCCCC2)cc1NC(=O)c1cccc(S(=O)(=O)N2CC(C)OC(C)C2)c1 (stereo not drawn) | . | . | -7 | -5 | . | 0 | .
COc1ccc(CCC(=O)Nc2nc(-c3ccncc3)cs2)cc1 | -6 | -3 | . | . | -1 | . | .
